Bioassay records (PubChem)
HTR2A ag: agonists of mouse serotonin 5-HT2A receptor (HTR2A); CHO-K1 mHTR2A beta-arrestin complementation, luminescence; percent of 30 µM serotonin response; activation, % at 7.6 µM; 360,000 compounds, 0.66% hits; AID 624169;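 active means activation above a run cutoff, the mean activation of all tested compounds plus 3 SD, cut at about 14% in these data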;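 further: 0% = plate median of compound wells and 100% = 30 µM serotonin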
Target sequence (P35363 whole entry, looked up): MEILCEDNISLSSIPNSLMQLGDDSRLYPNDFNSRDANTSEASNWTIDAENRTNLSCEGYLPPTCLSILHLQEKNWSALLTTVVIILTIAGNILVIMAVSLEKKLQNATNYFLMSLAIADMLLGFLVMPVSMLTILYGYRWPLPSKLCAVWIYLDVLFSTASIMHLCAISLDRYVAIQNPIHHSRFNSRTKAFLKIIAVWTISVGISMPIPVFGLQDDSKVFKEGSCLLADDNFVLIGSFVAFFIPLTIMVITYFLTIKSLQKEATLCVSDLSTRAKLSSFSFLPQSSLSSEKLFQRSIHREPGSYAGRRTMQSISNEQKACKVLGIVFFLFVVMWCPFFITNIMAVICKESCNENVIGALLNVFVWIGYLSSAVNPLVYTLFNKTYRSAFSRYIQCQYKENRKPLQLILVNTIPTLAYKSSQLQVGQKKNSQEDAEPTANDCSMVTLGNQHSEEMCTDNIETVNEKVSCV
IMP-1 inh: blocks Pseudomonas aeruginosa IMP-1 metallo-beta-lactamase. purified IMP-1, nitrocefin hydrolysis, epi-absorbance fluorescence. inhibition, % at 5.6 µM. 290,000 compounds, 0.45% hits. AID 1556;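 active means inhibition above the mean plus 3 SD of all compounds in the same screening run, cut at about 4.5% in these data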;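 further: 0% = IMP-1 with DMSO and 100% = DMSO wells lacking enzyme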
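Assay system: purified IMP-1; Quantity: IMP-1 0.2 nM before substrate addition; Medium: HEPES buffer pH 7.1 with ZnSO4 and Brij 35; Incubation: 15 min enzyme–compound preincubation, then 25 min nitrocefin reaction, 25 °C; Signal: fluorescence quenching readout, ex 480/em 530 nm; Controls: DMSO with and without IMP-1; Repeats: singlicate testing.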
VIM-2 inh: blocks Pseudomonas aeruginosa VIM-2 metallo-beta-lactamase; purified VIM-2, nitrocefin hydrolysis, epi-absorbance fluorescence; inhibition, % at 5.6 µM; 290,000 compounds, 0.89% hits; AID 1527;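 active means inhibition above the mean of all tested compounds plus 3 SD, cutoff set per screening run, cut at about 7.5% in these data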;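 further: red hydrolysis product quenches plate fluorescence so inhibitors raise well fluorescence; 0% = enzyme with DMSO and 100% = DMSO without enzyme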
dFosB act: enhances mouse delta FosB homodimer DNA binding. P13346. purified delta FosB, TAMRA-CDK5 oligo fluorescence polarization; percent of positive-control signal above neutral wells. 340,000 compounds, 0.99% hits. activation, % at 25 µM;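 active means mean activation above about 17%, with every replicate also reaching it, limit read from the data, passing the limit was not always enough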
* = called active by the depositor; / = no result given. Hits are enriched below; roughly 2.5% of the tested compounds scored in any of these assays.

SMILES	HTR2A ag	IMP-1 inh	VIM-2 inh	dFosB act
COc1ccccc1N1CCN(S(=O)(=O)c2cc3[nH]c(=O)c(=O)[nH]c3cc2C)CC1	-8	4.5*	-1	2
O=c1c2ccccc2oc2c1oc1ccccc12	-3	/	/	-23
CCOc1cc(/C=C(\C#N)c2nc3ccccc3[nH]2)ccc1OC(C)C(=O)O (stereo not drawn)	-5	-3	-2	8
Cc1ccc(CN2CCSc3ccc(C(=O)NC4CCN(Cc5ccccc5)CC4)cc32)cc1	-9	-2	-1	43*
CN1C=C/C(=C\c2cc[n+](C)c3ccccc23)c2ccccc21	-1	-2	-2	38*
Cn1nc(-c2ccc(Cl)cc2)c2cc(C(=O)N3CCN(c4ccccc4)CC3)sc21	-6	-2	1	-8
CC(=O)Oc1ccc(/C(C)=N/N2CCN(Cc3ccc(C)cc3)CC2)cc1	-1	-3	-2	-2
COc1cc2c3nnc(-c4ccc(F)cc4)c-3cn(Cc3cccc(F)c3)c2cc1OC	8	-4	-4	38*
CCN1CCN(CC(=O)Nc2c(OC)cccc2OC)CC1	6	5.5*	-3	-4
O=C(COC(=O)C1CCCCC1)Nc1cccc(Br)c1	-1	/	/	-12
Cc1ccc(C)c(S(=O)(=O)Nc2ccc3oc(C)c(C(=O)O)c3c2)c1	-11	6.0*	2	-16
O=C1C2C(C(=O)N1/N=C/c1cc(Br)cc([N+](=O)[O-])c1O)C1C=CC2C12CC2 (stereo not drawn)	0	7.0*	-4	2
CCN(CC)CCN(Cc1cc2cc(C)ccc2[nH]c1=O)C(=S)Nc1ccccc1	-19	-3	-1	-15
Cc1ccc(-c2csc(NC(=O)CSc3ncn(-c4ccccc4)n3)n2)cc1	0	-4	3	4
NC(N)=NS(=O)(=O)c1ccc(NC(=S)NC(=O)/C=C/c2cccs2)cc1	-2	-2	0	62*
COC(=O)[C@@]12C[C@@H](CC(=O)NCC3CCCCC3)C(=O)N(CCc3ccc(OC)c(OC)c3)C1=CCC(C)(C)C2	-1	/	/	/
CC1(C(=O)NS(=O)(=O)c2cccc(C#N)c2)CCN1C(=O)CCc1ccccc1 (stereo not drawn)	5	/	/	/
CC(=O)c1nc(N2C(=O)CC(Cc3cccc(C)c3)C2=O)sc1C (stereo not drawn)	1	17*	-6	-2
Cc1cc(C)c(NC(=O)COc2ccc(-n3cnnn3)cc2)c(C)c1	1	-4	-5	-9
COc1ccc(NC(=O)c2cc(S(=O)(=O)N3CCCCC3)c[nH]2)c(OC)c1	-6	2	0	-3
O=C(Nc1cccc(Cl)c1)c1cc2c(=O)n3ccccc3nc2s1	3	-1	-3	4
O=C(Nc1ccc(N2CCCC2)cc1)c1ccc(Br)cc1	-8	1	0	59*
CCC(NC(=O)COc1cc2c(c3oc(=O)c(C)c(C)c13)CCC(C)(C)O2)C(=O)O (stereo not drawn)	2	-3	11*	-3
O=C(Nc1ccc(Cl)cc1C(=O)Nc1ccncc1)c1ccco1	-4	-3	8.2*	-16
CCC1CCC(C(=O)NC(C(=O)NCCc2ccc(S(N)(=O)=O)cc2)C(C)C)CC1 (stereo not drawn)	6	1	0	73*
SMILES	HTR2A ag	IMP-1 inh	VIM-2 inh	dFosB act
CCOC(=O)C1CCN(S(=O)(=O)c2ccc3[nH]c4c(c3c2)CCCC4)CC1	0	1	8.1*	-11
CCn1cc(Cl)c(C(=O)Nc2ccccc2C(N)=O)n1	-2	-1	-1	-14
COc1ccc(OC)c(-n2c(-c3ccccc3)n[nH]c2=S)c1	3	-4	1	1
CCCNC(=O)c1ccc(N2CCC3(CC2)CC(c2ccccc2)=NO3)c(NC(=O)Cc2ccc(F)cc2)c1	-4	9.9*	-1	-5
Cc1ccc(OCCC(=O)Nc2cc(S(=O)(=O)N3CCOCC3)ccc2N2CCCC2)cc1	5	/	/	-14
CCCNC(=O)C1(C)CCCN(C(=O)c2cccnc2Oc2ccccc2)C1 (stereo not drawn)	-1	/	/	/
Cc1cc(OC(C)C(=O)NCCCN2CCCC2=O)c2c(C)c(C)c(=O)oc2c1 (stereo not drawn)	6	-4	0	-6
Cc1cccc(-n2c(-c3ccco3)n[nH]c2=S)c1	0	-1	19*	-2
OCCN1CCN(c2nc(-c3ccccc3)c3cc(Br)ccc3n2)CC1	0	-1	8.0*	-7
CC(OC(=O)CCC(=O)c1ccc(Cl)s1)C(=O)NC1(C#N)CCCCC1 (stereo not drawn)	6	/	/	-6
COc1cc(/C=C2\SC(=S)N(NC(=O)c3cccnc3)C2=O)ccc1O	-5	-5	-5	31*
N=c1c(C(=O)NCC2CCCO2)cc2c(=O)n3ccccc3nc2n1Cc1cccnc1 (stereo not drawn)	-2	-1	8.0*	-9
CCc1ccc(/C=C2/SC(=S)N(CC(=O)Nc3nc4ccccc4s3)C2=O)cc1	2	-1	-11	28*
Cc1nn2cnnc2c(C)c1Cc1c(F)cccc1Cl	6	-2	-2	-2
O=C(O)CN1C(=O)/C(=C/c2ccc(SCc3ccccc3)o2)SC1=S	0	4.7*	4	-9
Cn1c(SCc2ccc(F)cc2Cl)nc2ccccc2c1=O	-3	/	/	0
COc1ccccc1N1CCN(Cc2ccsc2)CC1	4	-1	1	-7
CN(C)c1ccc(/C=C/CNC[C@H]2O[C@@H](n3ccc(N)nc3=O)[C@H](O)[C@@H]2O)cc1	-1	/	/	/
CCn1c(C)c(C)c2cc(C(=O)N3CCc4ccccc4C3)ccc21	-1	-4	2	19*
COc1cccc(CNC(=O)Cc2ccc(-c3ccccc3)cc2)c1	11	19*	-1	-2
CCOC(=O)N1CCC(NC(=O)CCCN2C(=O)CSc3ncccc32)CC1	-1	-4	-2	-1
COc1cccc(CC(NC(C)=O)C(=O)NC2CCN(C(=O)c3ccc(Cl)cc3)CC2)c1 (stereo not drawn)	-6	-2	-3	3
CCOC(=O)c1c(-c2ccccc2)oc2ccc(OCC)cc12	-4	-1	-2	-5
CN(C)c1ccc(-c2ccnc3c2CC(C)(C(=O)NCc2cccc(Cl)c2)O3)cc1 (stereo not drawn)	5	/	/	/
COc1ccc(CCNC(=O)CCCCCNc2nc(=S)[nH]c3ccccc23)cc1OC	-1	-1	-1	-5
SMILES	HTR2A ag	IMP-1 inh	VIM-2 inh	dFosB act
N=C1C(c2nc(-c3ccc(F)cc3)cs2)=C(O)CN1CCCN1CCOCC1	4	0	12*	1
O=C1OCC(c2ccccc2)=C1c1ccc(S(=O)(=O)N2CCOCC2)s1	4	44*	0	-6
O=C(O)C1C2C=CC(C2)C1C(=O)NCCCN1CCCC1=O (stereo not drawn)	3	12*	1	-2
CN(C)C(=S)Nc1cccc(-c2n[nH]c(=S)o2)c1	0	-2	-2	6
Cc1ccc(C(=O)N/C(=C\c2ccco2)C(=O)NCCCn2ccnc2)cc1	-2	8.8*	-3	2
COc1ccc(C(=O)Nn2c(CCC(=O)O)ccc2-c2ccc(C)cc2)cc1OC	0	-2	-3	0
